Assay outcomes as filed in PubChem.
MrgX1 antag: antagonists of human MrgX1 receptor; Q96LB2; MRGX1-HEK293 calcium flux, Fluo-4, BAM8-22 antagonism; active compounds read low; B-score at 10 µM; 310,000 tested, 1.3% active;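 active means calcium-response B-score plate-corrected more than 3 library SD below zero, starting fluorescence within 5 deviations, no agonist response on first addition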;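 further: peak minus trough fluorescence over baseline after final BAM8-22 challenge near maximal dose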
Target sequence (Q96LB2 whole entry, looked up): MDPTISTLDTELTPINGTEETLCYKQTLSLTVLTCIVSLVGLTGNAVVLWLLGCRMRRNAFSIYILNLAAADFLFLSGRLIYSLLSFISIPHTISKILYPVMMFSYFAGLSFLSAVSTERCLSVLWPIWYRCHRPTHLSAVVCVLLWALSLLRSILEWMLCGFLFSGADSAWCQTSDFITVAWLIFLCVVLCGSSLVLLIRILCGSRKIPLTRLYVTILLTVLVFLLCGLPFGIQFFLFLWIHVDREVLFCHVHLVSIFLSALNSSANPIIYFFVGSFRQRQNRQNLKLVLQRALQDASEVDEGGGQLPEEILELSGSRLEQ
MrgX1 ag: human MrgX1 receptor agonism, primary screen. B-score at 10 µM. Q96LB2. MrgX1-HEK293 cells, Fluo-4 calcium fluorescence, agonist mode; active compounds read high. 310,000 tested, 0.44% active;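 active means calcium response B-score plate-corrected fluorescence ratio at least 3 library SD, with starting fluorescence B-score inside 5 SD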
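Test system: HEK293 cells stably expressing human MrgX1 receptor; Input: fifteen thousand cells per well; Dosing: compound delivered in addition one of three; Schedule: overnight seeding, then 1 h dark dye loading; Technique: Fluo-4 NW calcium fluorescence; Measure: B-scored fluorescence response ratio; Controls: positive and negative controls per plate.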
MrgX1 PAM: allosterically activates human MrgX1 receptor signaling | B-score at 10 µM | 310,000 tested, 0.63% active | MrgX1-HEK293, Fluo-4 calcium flux, FDSS; active compounds read high;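 active means plate-corrected calcium response at least 3 library SD above typical, normal starting fluorescence, not activating the receptor alone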;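 further: compound read alongside a low EC10 to EC30 dose of BAM8-22 agonist; peak minus trough fluorescence over baseline measured at the second addition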
RGS4 act: potentiators or activators of RGS4. HEK293 M3R/inducible RGS4, carbachol calcium flux Fluo4; active compounds read low. B-score at 10 µM. 310,000 tested, 0.92% active. AID 463111;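 active means B-score of the integrated calcium signal more than 4 SD below the library mean, with starting fluorescence not abnormally high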;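 further: negative B-score means reduced calcium response which marks RGS4 activation or potentiation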
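Assay system: HEK293 FlpIn-TREx cells, stable M3R, doxycycline-inducible RGS4 / Probe or stimulus: carbachol, ECmax concentration / Times: overnight RGS4 induction, 30 min dye load 37 °C, 20 min compound RT / Signal: kinetic calcium fluorescence imaging with Fluo4-AM dye, 2 µM / Measure: Agonist-evoked peak-minus-minimum fluorescence over baseline, integrated ratio, B score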
RGS4 block: human RGS4 inhibition; P49798; HEK293 M3R/RGS4 inducible, Fluo-4 calcium flux; active compounds read high; triggered by carbachol at its EC20; B-score at 10 µM; 310,000 tested, 0.45% active; AID 463165;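 active means B-score, a plate-corrected calcium signal, over three deviations above library mean, with baseline fluorescence within five deviations of library mean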;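 further: RGS4 expression induced by doxycycline in cells with stable M3 receptor; B-score is computed from the integrated fluorescence ratio over baseline after carbachol; higher B-score means a larger calcium signal and so more RGS4 inhibition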
Target sequence (P49798 whole entry, looked up): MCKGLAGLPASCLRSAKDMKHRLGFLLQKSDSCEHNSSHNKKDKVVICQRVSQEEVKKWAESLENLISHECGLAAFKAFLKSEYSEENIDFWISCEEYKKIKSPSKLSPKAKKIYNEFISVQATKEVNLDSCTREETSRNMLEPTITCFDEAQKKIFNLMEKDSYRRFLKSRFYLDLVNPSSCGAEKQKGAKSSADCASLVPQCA
RGS4 block valid: validation of RGS4 inhibitors | shares compounds with RGS4 block | HEK293 M3R/RGS4, carbachol calcium Fluo-4 fluorescence; carbachol added at its EC20; 0 = buffer wells, 100 = carbachol control | calcium response, % at 10 µM | 1,700 tested, 65% active;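 active means duplicate-averaged calcium response above the buffer-only control mean plus 5 SD of those controls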;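 further: integrated fluorescence ratio F max minus min over baseline F0; higher response in RGS4-induced cells means RGS4 inhibition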
M3R Ca ctr: counter-screen for RGS4 inhibitors: effect in non-induced cells; 1,900 tested, 20% active; AID 493000; activity (percent), % at 10 µM; shares compounds with RGS4 block; HEK293 M3R non-induced, carbachol calcium Fluo-4; submaximal (EC20) carbachol stimulus; buffer wells 0%, carbachol control wells 100%; call rule not given here;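 further: RGS4 induction absent so cells express M3R without RGS4; higher means more calcium signal and flags a non-specific hit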
RGS4 inh ctr2: second counter-screen for RGS4 inhibitors: non-induced cells without carbachol; calcium response (agonist-mode artifact), % at 10 µM; AID 493001; shares compounds with RGS4 block; HEK293 M3R/RGS4 non-induced, Fluo-4 calcium, no carbachol; normalised: buffer wells 0%, carbachol wells 100%; 1,900 tested, 22% active;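 active means duplicate-averaged calcium rise in uninduced cells above buffer wells' mean plus 5 SD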
The depositor's hits bear a star; i = inactive; · = no result shown. The list is not random: actives were taken first. Their share in the collection is about 3.5%.

SMILES | MrgX1 antag | MrgX1 ag | MrgX1 PAM | RGS4 act | RGS4 block | RGS4 block valid | M3R Ca ctr | RGS4 inh ctr2
O=c1[nH]c(=O)n(-c2ccccc2)c(O)c1/C=C1/C(c2ccccc2)=Nc2ccccc21 | i | 42.3* | i | i | 9.13* | 30.5%* | i | 16.0%*
COc1ccc(CN2C(=O)NC(=O)/C(=C/c3ccc([N+](=O)[O-])s3)C2=O)cc1 | i | i | i | i | 8.89* | 29.0%* | i | i
CN(C)C1(CNC(=O)c2cc(S(=O)(=O)N3CCOCC3)c(Cl)cc2Cl)CCCCC1 | i | i | i | i | i | · | · | ·
Cc1ccc(/C=C2\C(=O)NC(=S)N(c3ccc(F)cc3)C2=O)s1 | i | i | i | i | 14.7* | 29.0%* | i | i
CC1CCCCC1NC(=O)CNC(=S)N1CC2CC(C1)c1cccc(=O)n1C2 (stereo not drawn) | i | i | i | i | i | · | · | ·
[N-]=[N+]=NCCN1CCC(O)CCC1=O (stereo not drawn) | i | i | i | i | i | · | · | ·
CCC(=O)N1N=C(c2c(O)n(CCc3ccccc3)c(=O)[nH]c2=O)CC1c1ccc(OC)c(OC)c1 (stereo not drawn) | i | i | i | i | i | · | · | ·
O=C1NC(=O)N(Cc2ccc(F)cc2)C(=O)/C1=C\c1ccc([N+](=O)[O-])s1 | i | i | i | i | 6.28* | 20.5%* | i | i
O=[N+]([O-])NC1=NCN(Cc2ccco2)CN1Cc1ccco1 | i | i | i | i | i | · | · | ·
Cc1ccc(-c2cc(-c3ccc(C)cc3)[n+](C)o2)cc1 | i | i | i | i | i | · | · | ·
Cc1nn(Cc2ccccc2)c(C)c1C(=O)OCC(=O)NC1CCS(=O)(=O)C1 (stereo not drawn) | i | i | i | i | i | · | · | ·
Cc1cccc(CN2CCCC(C(=O)c3ccc4c(c3)OCO4)C2)n1 (stereo not drawn) | i | i | i | i | i | · | · | ·
OC(CNC1CCCCCCC1)c1ccccc1 (stereo not drawn) | i | i | i | i | i | · | · | ·
Cc1nn(Cc2ccccc2)c(C)c1C=C1C(=O)NC(=O)NC1=O | i | i | i | i | i | i | i | i
COc1cc(/C=C(/C)[N+](=O)[O-])ccc1OCc1ccccc1Cl | i | i | i | i | 31.3* | 10.5%* | i | 38.5%*
O=c1[nH]c(O)c(N=Nc2ccc([N+](=O)[O-])cc2)c(=O)[nH]1 | i | i | i | i | i | · | · | ·
O=C(N/N=C/c1c(O)n(Cc2ccccc2)c(=O)[nH]c1=O)c1ccccc1O | i | i | i | i | 6.9* | 11.5%* | i | i
CC1=Nc2ccccc2/C1=C/c1c(O)[nH]c(=O)[nH]c1=O | i | i | i | i | i | · | · | ·
Cc1ccc(/C=C2/C(=O)NC(=O)N(CCc3ccc(F)cc3)C2=O)o1 | i | i | i | i | i | i | i | i
CCN(CC)C(=O)c1ccc2c(c1)C1C=CCC1C(C(=O)O)N2 (stereo not drawn) | i | i | i | i | i | · | · | ·
Cc1ccc(/C=C2\C(=O)NC(=S)N(c3ccc(F)cc3)C2=O)o1 | i | i | i | i | i | · | i | 11.5%*
CCOc1cc2c(cc1OCC)-n1cccc1C(c1cc(OC)ccc1F)NC2 (stereo not drawn) | i | i | i | i | i | · | · | ·
CN(C)c1ccc(/C=C2/C(=N\O)C3CCN2CC3)cc1 | i | i | i | i | i | · | · | ·
c1ccc(CN2CCNCC2)nc1 | i | i | i | i | i | · | · | ·
O=C1/C(=C\c2ccc([N+](=O)[O-])cc2)N2CCC1CC2 | i | i | i | i | 5.91* | 5.0%* | i | i
SMILES | MrgX1 antag | MrgX1 ag | MrgX1 PAM | RGS4 act | RGS4 block | RGS4 block valid | M3R Ca ctr | RGS4 inh ctr2
CC(C)(C)c1cc([N+](=O)[O-])cc(C(C)(C)C)c1O | i | i | i | i | i | · | · | ·
Cc1[nH]c2ccc(OC(F)(F)F)cc2c1CCNCc1cccc([N+](=O)[O-])c1 | i | i | i | i | i | · | · | ·
COc1c(/C=C2/C(=O)NC(=O)N(C)C2=O)c(CCN(C)C(=O)c2ccccc2)cc2c1OCO2 | i | i | i | i | i | · | · | ·
COC(=O)C1=C(c2cc3ccccc3o2)C[C@@H]2CC[C@H]1N2C(=O)NCCO | i | i | i | i | i | · | · | ·
O=C1NC(=S)NC(=O)C1=Cc1ccc(OCC(=O)N2CCCC2)cc1 | i | i | i | i | i | · | · | ·
CC(Cc1ccc(O)cc1)NCC(O)c1cc(O)cc(O)c1 (stereo not drawn) | i | i | i | i | 5.72* | 30.0%* | i | 73.0%*
O=C1NC(=O)N(Cc2ccccc2)C(=O)/C1=C/C=C/c1ccco1 | i | 30.8* | i | i | 7.03* | 11.0%* | i | 22.5%*
COc1ccc(Cn2c(O)c(/C=N/NC(=O)c3ccccc3O)c(=O)[nH]c2=O)cc1 | i | i | i | i | i | · | i | i
COc1cc(/C=C/[N+](=O)[O-])ccc1O | i | i | i | i | 26.2* | 60.5%* | 74.5%* | i
O=C(N/N=C/c1c(O)n(CCc2ccccc2)c(=O)[nH]c1=O)c1ccccc1O | i | i | i | i | i | i | i | 9.0%*
N#Cc1c(N2CCNCC2)nc(-c2ccco2)c2c1CCCC2 | i | i | i | i | 5.51* | i | i | i
Cc1ccc(/C=C2/Sc3ccc(C(=O)N4CCC5(CC4)OCCO5)cc3NC2=O)cc1 | i | i | i | i | i | · | · | ·
Cc1cc(C)cc(N2C(=O)NC(=O)/C(=C\c3cccn3-c3ccccc3)C2=O)c1 | i | i | i | i | 9.2* | 18.0%* | i | 15.0%*
CCN(CC)c1ccc(/C=C/[N+](=O)[O-])cc1 | i | i | i | i | 10.2* | 29.0%* | i | 580.5%*
